In ChEMBL document CHEMBL1681772 (Bioorg Med Chem, 2011) one finds IC50 data, which are given here for 21 compounds.

The experiment has as its target T1, Prostaglandin G/H synthase 1 (Ovis aries, UniProt P05979).
T1 sequence (P05979 whole entry): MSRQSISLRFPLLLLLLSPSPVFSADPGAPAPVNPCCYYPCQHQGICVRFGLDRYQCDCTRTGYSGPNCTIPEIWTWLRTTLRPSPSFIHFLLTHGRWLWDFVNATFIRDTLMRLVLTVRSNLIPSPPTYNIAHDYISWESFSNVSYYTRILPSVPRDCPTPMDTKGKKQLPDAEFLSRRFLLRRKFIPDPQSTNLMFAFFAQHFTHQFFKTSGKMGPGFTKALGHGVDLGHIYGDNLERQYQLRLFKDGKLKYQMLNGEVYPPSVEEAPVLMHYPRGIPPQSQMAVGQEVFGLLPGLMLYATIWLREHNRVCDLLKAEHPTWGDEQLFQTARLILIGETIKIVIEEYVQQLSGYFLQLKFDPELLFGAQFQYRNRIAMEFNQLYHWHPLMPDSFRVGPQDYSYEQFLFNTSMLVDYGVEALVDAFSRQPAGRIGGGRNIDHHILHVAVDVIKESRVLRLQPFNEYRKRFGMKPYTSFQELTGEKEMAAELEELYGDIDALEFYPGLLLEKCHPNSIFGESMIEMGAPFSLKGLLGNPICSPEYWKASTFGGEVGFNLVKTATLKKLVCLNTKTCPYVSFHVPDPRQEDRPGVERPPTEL
Put plainly: Inhibition of ovine COX1 assessed as PGF2alpha level by EIA. The essentials: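 Ovine COX-1 with heme in 0.1 M Tris-HCl pH 8.0 (5 mM EDTA, 2 mM phenol); compound at […] (final), 2 min preincubation at 37 °C. Started with arachidonic acid (100 µM), stopped after 2 min with 1 M HCl. PGH2 reduced to PGF2α by stannous chloride and quantified by EIA (18 h, room temperature; Ellman's reagent, 410 nm). IC50 from percent inhibition, mean of two determinations.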

The structures appear in SMILES notation. Bounds are passed on as bounds.

One may read the IC50 as the concentration that gives 50% inhibition. As to `COC1(c2cccc(CN(c3ccc(Cl)cc3OCc3ccccc3)S(C)(=O)=O)c2)CCOCC1`, the IC50 is more than 100 µM.

Turning to `COC1(c2cccc(CS(=O)(=O)Nc3ccc([N+](=O)[O-])cc3OCc3ccccc3)c2)CCOCC1`, the IC50 worked out at 7.9 µM.

`COC1(c2cccc(COc3ccc(Cl)cc3OCc3ccccc3)c2)CCOCC1`: the half-inhibitory concentration (IC50) is more than 100 µM.

Turning to `CCOC(=O)c1ccc(OCc2cccc(C3(OC)CCOCC3)c2)c(OCc2ccccc2)c1`, the half-maximal inhibitory concentration (IC50) was 44.2 µM.

For `COC1(c2cccc(CNc3cc(C)ccc3OCc3ccccc3)c2)CCOCC1`, the 50% inhibitory concentration (IC50) is more than 100 µM.

On to `COC1(c2cccc(CNc3cc(Cl)ccc3OCc3ccccc3)c2)CCOCC1`, for which the IC50 is more than 100 µM.

`COC1(c2cccc(CNc3ccc([N+](=O)[O-])cc3OCc3ccccc3)c2)CCOCC1`: the concentration for half-maximal inhibition (IC50) came to 88.8 µM.

With `COC1(c2cccc(COc3ccccc3OCc3ccccc3)c2)CCOCC1`, the IC50 was more than 100 µM.

For `COC1(c2cccc(CNc3ccccc3OCc3ccccc3)c2)CCOCC1`, the half-inhibitory concentration (IC50) was more than 100 µM.

Turning to `COC1(c2cccc(CS(=O)(=O)Nc3cc(Cl)ccc3OCc3ccccc3)c2)CCOCC1`, the concentration for half-maximal inhibition (IC50) is 15.6 µM.

For the compound `COC1(c2cccc(CS(=O)(=O)Nc3cc(C)ccc3OCc3ccccc3)c2)CCOCC1`, the concentration for half-maximal inhibition (IC50) amounted to 16.5 µM.

Take `COC1(c2cccc(CS(=O)(=O)Nc3ccc(Cl)cc3OCc3ccccc3)c2)CCOCC1`: the IC50 was determined as 24.4 µM.

In the case of `COC1(c2cccc(CNc3ccc(Cl)cc3OCc3ccccc3)c2)CCOCC1`, the concentration for half-maximal inhibition (IC50) turned out to be 34.6 µM.

For the compound `COC1(c2cccc(CN(c3ccccc3OCc3ccccc3)S(C)(=O)=O)c2)CCOCC1`, the half-inhibitory concentration (IC50) is more than 100 µM.

Consider `CS(=O)(=O)Nc1ccc([N+](=O)[O-])cc1Oc1ccccc1` [NIMESULIDE], for which the IC50 amounted to 6.2 µM.

As to `CCOC(=O)c1ccc(OCc2ccccc2)c(NS(=O)(=O)Cc2cccc(C3(OC)CCOCC3)c2)c1`, the IC50 is 11.6 µM.

As for `COC1(c2cccc(CS(=O)(=O)Nc3ccccc3OCc3ccccc3)c2)CCOCC1`, the half-maximal inhibitory concentration (IC50) was 14.8 µM.

For the compound `COC1(c2cccc(CN(c3cc(Cl)ccc3OCc3ccccc3)S(C)(=O)=O)c2)CCOCC1`, the IC50 is more than 100 µM.

On to `COC1(c2cccc(CN(c3cc(C)ccc3OCc3ccccc3)S(C)(=O)=O)c2)CCOCC1`, for which the 50% inhibitory concentration (IC50) was more than 100 µM.

With `COC1(c2cccc(COc3ccc(Br)cc3OCc3ccccc3)c2)CCOCC1`, the IC50 is more than 100 µM.

On to `COC1(c2cccc(CN(c3ccc([N+](=O)[O-])cc3OCc3ccccc3)S(C)(=O)=O)c2)CCOCC1`, for which the half-inhibitory concentration (IC50) stood at 13.5 µM.
